From ChEMBL document CHEMBL4422620, “Synthesis of novel morpholine, thiomorpholine and N-substituted piperazine coupled 2-(thiophen-2-yl)dihydroquinolines as potent inhibitors of Mycobacterium tuberculosis” (Eur J Med Chem, 2019)
In brackets after ≈: the same amount, converted by molar mass.

Experiments:
[1] = test system: Mycobacterium tuberculosis; assay: Antitubercular activity against Mycobacterium tuberculosis H37Rv after 7 days by Alamar blue assay; assay type: functional; conditions: 168 h
In short: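 M. tuberculosis H37Rv inoculum from fresh LJ medium resuspended in 7H9-S (7H9 broth, 0.1% casitone, 0.5% glycerol, OADC), adjusted to McFarland No. 1, diluted 1:20. Serial two-fold drug dilutions in 7H9-S, with growth and sterile controls. Incubated at 37°C in normal atmosphere for 7 days, then Alamar blue added and plates re-incubated overnight. MIC was the lowest concentration fully inhibiting growth.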

[2] = Cytotoxicity against human HEK293T cells assessed as inhibition of cell growth at 50 ug/ml after 72 hrs by MTT assay relative to control; assay type: cell-based, HEK-293T; conditions: read-out: GI
In short: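 HEK-293T cells exposed to compounds at 50 μg/mL for 72 h. Viability was read as cellular conversion of MTT to formazan and expressed as percentage inhibition.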

Q: For `ClC1=C(CN2CCN(CC3OCCO3)CC2)CCc2nc(-c3cccs3)ccc21`, which MIC [1] is on record?
A: Its MIC is 12.5 µg/mL (≈ 28.9 µM).

Q: Which MIC [1] does the source give for `CC(C)(C)OC(=O)N1CCN(CC2=C(Cl)c3ccc(-c4cccs4)nc3CC2)CC1` here?
A: Its MIC is 25 µg/mL (≈ 56.1 µM).

Q: With `COc1ccccc1N1CCN(CC2=C(Cl)c3ccc(-c4cccs4)nc3CC2)CC1` as the compound, how does the inhibition at 72 h, 50 ug/ml [2] read?
A: The inhibition at 72 h, 50 ug/ml was 36.7%.

Q: And the MIC [1]?
A: The MIC was 6.25 µg/mL (≈ 13.8 µM).

Q: With `ClC1=C(CN2CCN(c3ccc(Cl)cc3)CC2)CCc2nc(-c3cccs3)ccc21` as the compound, how does the MIC [1] read?
A: Its MIC is 25 µg/mL (≈ 54.8 µM).

Q: With `Fc1ccccc1N1CCN(CC2=C(Cl)c3ccc(-c4cccs4)nc3CC2)CC1` as the compound, how does the inhibition at 72 h, 50 ug/ml [2] read?
A: The inhibition at 72 h, 50 ug/ml was 32.6%.

Q: What about the MIC [1] of the same compound?
A: Its MIC is 6.25 µg/mL (≈ 14.2 µM).

Q: Which MIC [1] does the source give for `ClC1=C(CN2CCN(Cc3ccc(Cl)cc3)CC2)CCc2nc(-c3cccs3)ccc21` here?
A: Its MIC is 12.5 µg/mL (≈ 26.6 µM).

Q: Which MIC [1] does the source give for `FC(F)(F)c1ccc(N2CCN(CC3=C(Cl)c4ccc(-c5cccs5)nc4CC3)CC2)cc1` here?
A: Its MIC is 25 µg/mL (≈ 51 µM).

Q: Which MIC [1] does the source give for `CC(=O)c1ccc(N2CCN(CC3=C(Cl)c4ccc(-c5cccs5)nc4CC3)CC2)cc1` here?
A: Its MIC is 25 µg/mL (≈ 53.9 µM).

Q: For `ClC1=C(CN2CCN(Cc3ccccc3)CC2)CCc2nc(-c3cccs3)ccc21`, which inhibition at 72 h, 50 ug/ml [2] is on record?
A: Its inhibition at 72 h, 50 ug/ml is 19.9%.

Q: And the MIC [1]?
A: The MIC was 1.56 µg/mL (≈ 3.58 µM).

Q: For `ClC1=C(CN2CCSCC2)CCc2nc(-c3cccs3)ccc21`, which MIC [1] is on record?
A: Its MIC is 25 µg/mL (≈ 68.9 µM).

Q: With `ClC1=C(CN2CCN(c3ccccc3)CC2)CCc2nc(-c3cccs3)ccc21` as the compound, how does the MIC [1] read?
A: The MIC was 25 µg/mL (≈ 59.2 µM).

Q: What does the source list for `ClC1=C(CN2CCN(c3ccccn3)CC2)CCc2nc(-c3cccs3)ccc21`?
A: inhibition at 72 h, 50 ug/ml [2]: 20.1%; MIC [1]: 1.56 µg/mL (≈ 3.69 µM)

Q: For `ClC1=C(CN2CCN(Cc3ccc4c(c3)OCO4)CC2)CCc2nc(-c3cccs3)ccc21`, which MIC [1] is on record?
A: The MIC was 25 µg/mL (≈ 52.1 µM).

Q: Which results are given for `O=C(C1CC1)N1CCN(CC2=C(Cl)c3ccc(-c4cccs4)nc3CC2)CC1`?
A: inhibition at 72 h, 50 ug/ml [2]: 28.9%; MIC [1]: 3.12 µg/mL (≈ 7.55 µM)

Q: Which results are given for `ClC1=C(CN2CCOCC2)CCc2nc(-c3cccs3)ccc21`?
A: inhibition at 72 h, 50 ug/ml [2]: 34%; MIC [1]: 6.25 µg/mL (≈ 18 µM)

Q: Which MIC [1] does the source give for `Cc1ccccc1N1CCN(CC2=C(Cl)c3ccc(-c4cccs4)nc3CC2)CC1` here?
A: Its MIC is 25 µg/mL (≈ 57.3 µM).

Q: Which MIC [1] does the source give for `O=C(O)c1cn(C2CC2)c2cc(N3CCNCC3)c(F)cc2c1=O` [CIPROFLOXACIN] here?
A: Its MIC is 1.56 µg/mL (≈ 4.71 µM).

Q: For `CC[C@@H](CO)NCCN[C@@H](CC)CO` [ETHAMBUTOL], which MIC [1] is on record?
A: Its MIC is 3.13 µg/mL (≈ 15.3 µM).

Q: With `NNC(=O)c1ccncc1` [ISONIAZID] as the compound, how does the MIC [1] read?
A: Its MIC is 0.1 µg/mL (≈ 0.729 µM).

Q: With `CO[C@H]1/C=C/O[C@@]2(C)Oc3c(C)c(O)c4c(O)c(c(/C=N/N5CCN(C)CC5)c(O)c4c3C2=O)NC(=O)/C(C)=C\C=C\[C@H](C)[C@H](O)[C@@H](C)[C@@H](O)[C@@H](C)[C@H](OC(C)=O)[C@@H]1C` [RIFAMPIN] as the compound, how does the MIC [1] read?
A: The MIC was 0.2 µg/mL (≈ 0.243 µM).
